Reference: ChEMBL document CHEMBL1124250, “9-Benzyl-6-(dimethylamino)-9H-purines with antirhinovirus activity” (J Med Chem, 1988)

Experiments:
Enterovirus [1] = test: Inhibitory concentration measured against Rhinovirus serotype 18; assay type: functional, organism-based
rhinovirus A1B [2] = test: In vitro activity against Rhinovirus type 1B by plaque inhibition assay.; assay type: functional, organism-based, Enterovirus; details: Rhinovirus A
Enterovirus [3] = test: Inhibitory concentration measured against Rhinovirus serotype 30; assay type: functional, organism-based
Enterovirus [4] = test: Inhibitory concentration measured against Rhinovirus serotype 16; assay type: functional, organism-based
Enterovirus [5] = test: Inhibitory concentration measured against Rhinovirus serotype 9; assay type: functional, organism-based
Enterovirus [6] = test: Inhibitory concentration measured against Rhinovirus serotype 1A; assay type: functional, organism-based
Enterovirus [7] = test: Inhibitory concentration measured against Rhinovirus serotype 13; assay type: functional, organism-based
Enterovirus [8] = test: Inhibitory concentration measured against Rhinovirus serotype 19; assay type: functional, organism-based
Enterovirus [9] = test: Inhibitory concentration measured against Rhinovirus serotype 2; assay type: functional, organism-based
Enterovirus [10] = test: Inhibitory concentration measured against Rhinovirus serotype 1B; assay type: functional, organism-based
Enterovirus [11] = test: Inhibitory concentration measured against Rhinovirus serotype 4; assay type: functional, organism-based
Enterovirus [12] = test: Inhibitory concentration measured against Rhinovirus serotype 5; assay type: functional, organism-based
Enterovirus [13] = test: Inhibitory concentration measured against Rhinovirus serotype 14; assay type: functional, organism-based
Enterovirus [14] = test: Inhibitory concentration measured against Rhinovirus serotype 15; assay type: functional, organism-based
Enterovirus [15] = test: Inhibitory concentration measured against Rhinovirus serotype 3; assay type: functional, organism-based
Enterovirus [16] = test: Inhibitory concentration measured against Rhinovirus serotype 29; assay type: functional, organism-based
Enterovirus [17] = test: Inhibitory concentration measured against Rhinovirus serotype 8; assay type: functional, organism-based
Enterovirus [18] = test: Inhibitory concentration measured against Rhinovirus serotype 31; assay type: functional, organism-based
Enterovirus [19] = test: Inhibitory concentration measured against Rhinovirus serotype 12; assay type: functional, organism-based
rhinovirus A1B [20] = test: In vitro activity against rhinovirus type 1B was determined by plaque inhibition assay; Inactive at 50 ug/disk, T=Toxic; assay type: functional, organism-based, Enterovirus
Procedure, shortened: (§1)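 Rhinovirus 1B plaque inhibition run on M-HeLa cell monolayers, with compound applied on disks at 50 µg/disk. Compounds active or slightly active at this level went on to a plaque reduction assay for the 50% inhibitory concentration.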

rhinovirus A1B [21] = test: In vitro activity against rhinovirus type 1B was determined by plaque inhibition assay; - = Inactive at 50 ug/disk; assay type: functional, organism-based, Enterovirus; procedure, shortened: as §1
Enterovirus [22] = test: Inhibitory concentration measured against Rhinovirus serotype 21; assay type: functional, organism-based
Enterovirus [23] = test: Percent inhibition of plaque formation of Rhinovirus serotype 13 was measured at 5 uM of the compound; assay type: functional
Enterovirus [24] = test: Percent inhibition of plaque formation of Rhinovirus serotype 29 was measured at 2.5 uM of the compound; assay type: functional
Enterovirus [25] = test: Percent inhibition of plaque formation of Rhinovirus serotype 31 was measured at 2.5 uM of the compound; assay type: functional
Enterovirus [26] = test: Percent inhibition of plaque formation of Rhinovirus serotype 15 was measured at 2.5 uM of the compound; assay type: functional
Enterovirus [27] = test: Percent inhibition of plaque formation of Rhinovirus serotype 18 was measured at 5 uM of the compound; assay type: functional
Enterovirus [28] = test: Percent inhibition of plaque formation of Rhinovirus serotype 14 was measured at 2.5 uM of the compound; assay type: functional
Enterovirus [29] = test: Percent inhibition of plaque formation of Rhinovirus serotype 8 was measured at 4 uM of the compound; assay type: functional
Enterovirus [30] = test: Percent inhibition of plaque formation of Rhinovirus serotype 18 was measured at 4 uM of the compound; assay type: functional

Structure (SMILES): CC(C)c1ccc(Cn2cnc3c(N(C)C)nc(Cl)nc32)cc1
- IC50 (Enterovirus [1]): 4.3 µM
- IC50 (rhinovirus A1B [2]): 0.07 µM
- IC50 (Enterovirus [3]): 8 µM
- IC50 (Enterovirus [4]): 0.2 µM
- IC50 (Enterovirus [5]): < 1 µM
- IC50 (Enterovirus [6]): < 1 µM
- IC50 (Enterovirus [7]): 5.8 µM
- IC50 (Enterovirus [8]): 7 µM
- IC50 (Enterovirus [9]): 1.2 µM
- IC50 (Enterovirus [10]): 0.07 µM
- IC50 (Enterovirus [11]): 6.1 µM
- IC50 (Enterovirus [12]): 8 µM
- IC50 (Enterovirus [13]): 5.9 µM
- IC50 (Enterovirus [14]): 4.5 µM
- IC50 (Enterovirus [15]): 7 µM
- IC50 (Enterovirus [16]): 0.5 µM
- IC50 (Enterovirus [17]): 6 µM
- IC50 (Enterovirus [18]): 4 µM
- IC50 (Enterovirus [19]): 3.4 µM

Structure (SMILES): CN(C)c1nc(Cl)nc2c1ncn2Cc1ccc(N)cc1
- IC50 (rhinovirus A1B [2]): 0.3 µM

Structure (SMILES): CN(C)c1nc(Cl)nc2c1ncn2Cc1ccc([N+](=O)[O-])cc1
- IC50 (rhinovirus A1B [2]): 0.51 µM

Structure (SMILES): CN(C)c1ncnc2c1ncn2Cc1ccc(Cl)cc1
- IC50 (rhinovirus A1B [2]): > 25 µM

Structure (SMILES): CN(C)c1nc(Cl)nc2c1ncn2Cc1cccc(OCc2ccccc2)c1
- IC50 (rhinovirus A1B [20]): Toxic

Structure (SMILES): CN(C)c1ncnc2c1ncn2Cc1cccc(OCc2ccccc2)c1
- IC50 (rhinovirus A1B [2]): 13 µM

Structure (SMILES): CN(C)c1ncnc2c1ncn2Cc1cc(Cl)cc(Cl)c1
- IC50 (rhinovirus A1B [2]): 4.6 µM

Structure (SMILES): CN(C)c1nc(Cl)nc2c1ncn2Cc1cccc(Cl)c1
- IC50 (rhinovirus A1B [2]): 0.59 µM

Structure (SMILES): COc1cccc(Cn2cnc3c(N(C)C)ncnc32)c1
- IC50 (rhinovirus A1B [2]): 50 µM

Structure (SMILES): CN(C)c1ncnc2c1ncn2Cc1ccccc1
- IC50 (rhinovirus A1B [2]): 33 µM

Structure (SMILES): CN(C)c1nc(Cl)nc2c1ncn2Cc1ccc2ccccc2c1
- IC50 (rhinovirus A1B [2]): 1.1 µM

Structure (SMILES): Cc1ccc(Cn2cnc3c(N(C)C)ncnc32)cc1
- IC50 (rhinovirus A1B [2]): 8.6 µM

Structure (SMILES): CN(C)c1ncnc2c1ncn2Cc1ccc(OCc2ccccc2)cc1
- IC50 (rhinovirus A1B [21]): Not Active

Structure (SMILES): CN(C)c1ncnc2c1ncn2Cc1cccc(N)c1
- IC50 (rhinovirus A1B [2]): 50 µM

Structure (SMILES): Cc1ccc(Cn2cnc3c(N(C)C)nc(Cl)nc32)cc1
- IC50 (Enterovirus [1]): 4 µM
- IC50 (rhinovirus A1B [2]): 0.08 µM
- IC50 (Enterovirus [4]): 1 µM
- IC50 (Enterovirus [5]): 2 µM
- IC50 (Enterovirus [22]): 5.6 µM
- IC50 (Enterovirus [6]): 0.12 µM
- IC50 (Enterovirus [7]): 2.3 µM
- IC50 (Enterovirus [8]): 14 µM
- IC50 (Enterovirus [9]): 11 µM
- IC50 (Enterovirus [10]): 0.08 µM
- IC50 (Enterovirus [11]): 4.6 µM
- IC50 (Enterovirus [12]): 6.2 µM
- IC50 (Enterovirus [13]): 7 µM
- IC50 (Enterovirus [14]): 3.5 µM
- IC50 (Enterovirus [15]): 7.2 µM
- IC50 (Enterovirus [16]): > 5 µM
- IC50 (Enterovirus [17]): 13 µM
- IC50 (Enterovirus [18]): 1.6 µM
- IC50 (Enterovirus [19]): 5.4 µM

Structure (SMILES): CN(C)c1nc(Cl)nc2c1ncn2Cc1cccc(I)c1
- IC50 (rhinovirus A1B [2]): 0.36 µM

Structure (SMILES): CN(C)c1ncnc2c1ncn2Cc1cccc(C#N)c1
- IC50 (rhinovirus A1B [21]): Not Active

Structure (SMILES): COc1ccc(Cn2cnc3c(N(C)C)ncnc32)cc1
- IC50 (rhinovirus A1B [2]): 38 µM

Structure (SMILES): CN(C)c1ncnc2c1ncn2Cc1cccc(I)c1
- IC50 (rhinovirus A1B [2]): 6.7 µM

Structure (SMILES): Cc1cccc(Cn2cnc3c(N(C)C)ncnc32)c1
- IC50 (rhinovirus A1B [2]): 32 µM

Structure (SMILES): CN(C)c1ncnc2c1ncn2Cc1ccc(N)cc1
- IC50 (rhinovirus A1B [21]): Not Active

Structure (SMILES): CN(C)c1ncnc2c1ncn2Cc1ccc(Cl)c(Cl)c1
- IC50 (rhinovirus A1B [2]): 2.5 µM

Structure (SMILES): CN(C)c1ncnc2c1ncn2Cc1ccc(C#N)cc1
- IC50 (rhinovirus A1B [21]): Not Active

Structure (SMILES): CN(C)c1ncnc2c1ncn2Cc1cccc(C(F)(F)F)c1
- IC50 (rhinovirus A1B [2]): 19.6 µM

Structure (SMILES): CN(C)c1nc(Cl)nc2c1ncn2Cc1ccc(Cl)cc1
- IC50 (rhinovirus A1B [2]): 0.12 µM
- IC50 (Enterovirus [3]): > 2.5 µM
- Inhibition (Enterovirus [23]): 12%
- IC50 (Enterovirus [5]): 2.1 µM
- IC50 (Enterovirus [22]): > 5 µM
- IC50 (Enterovirus [6]): 3 µM
- IC50 (Enterovirus [8]): > 5 µM
- IC50 (Enterovirus [9]): 2.5 µM
- IC50 (Enterovirus [10]): 0.12 µM
- Inhibition (Enterovirus [24]): 31%
- IC50 (Enterovirus [11]): > 2.5 µM
- IC50 (Enterovirus [12]): 5.2 µM
- Inhibition (Enterovirus [25]): 42%
- IC50 (Enterovirus [15]): 3.1 µM
- Inhibition (Enterovirus [26]): 40%
- Inhibition (Enterovirus [27]): 35%
- IC50 (Enterovirus [17]): 4.5 µM
- IC50 (Enterovirus [19]): 5.4 µM
- Inhibition (Enterovirus [28]): 32%

Structure (SMILES): CN(C)c1ncnc2c1ncn2Cc1ccc(F)cc1
- IC50 (rhinovirus A1B [21]): Not Active

Structure (SMILES): CN(C)c1ncnc2c1ncn2Cc1cccc(Cl)c1
- IC50 (rhinovirus A1B [2]): 30.5 µM

Structure (SMILES): CN(C)c1ncnc2c1ncn2Cc1cccc([N+](=O)[O-])c1
- IC50 (rhinovirus A1B [21]): Not Active

Structure (SMILES): CN(C)c1ncnc2c1ncn2Cc1cccc(F)c1
- IC50 (rhinovirus A1B [2]): 23 µM

Structure (SMILES): Cc1cccc(Cn2cnc3c(N(C)C)nc(Cl)nc32)c1
- IC50 (rhinovirus A1B [2]): 0.6 µM

Structure (SMILES): CN(C)c1nc(Cl)nc2c1ncn2Cc1ccc(C(C)(C)C)cc1
- IC50 (rhinovirus A1B [2]): 0.44 µM

Structure (SMILES): COc1cccc(Cn2cnc3c(N(C)C)nc(Cl)nc32)c1
- IC50 (rhinovirus A1B [2]): 2 µM

Structure (SMILES): CN(C)c1nc(Cl)nc2c1ncn2Cc1cccc(N)c1
- IC50 (rhinovirus A1B [2]): 13 µM

Structure (SMILES): CCc1ccc(Cn2cnc3c(N(C)C)nc(Cl)nc32)cc1
- IC50 (rhinovirus A1B [2]): 0.08 µM
- IC50 (Enterovirus [3]): 4 µM
- IC50 (Enterovirus [4]): 0.2 µM
- IC50 (Enterovirus [5]): 0.4 µM
- IC50 (Enterovirus [22]): 8 µM
- IC50 (Enterovirus [6]): 0.5 µM
- IC50 (Enterovirus [7]): 4.9 µM
- IC50 (Enterovirus [8]): 4.6 µM
- IC50 (Enterovirus [9]): 2.8 µM
- Inhibition (Enterovirus [29]): 30%
- IC50 (Enterovirus [10]): 0.08 µM
- IC50 (Enterovirus [11]): 4 µM
- IC50 (Enterovirus [12]): 5.6 µM
- IC50 (Enterovirus [13]): 3.3 µM
- Inhibition (Enterovirus [30]): 42%
- IC50 (Enterovirus [14]): 3.9 µM
- IC50 (Enterovirus [15]): 4 µM
- IC50 (Enterovirus [16]): 0.3 µM
- IC50 (Enterovirus [18]): 3.5 µM
- IC50 (Enterovirus [19]): 7 µM

Structure (SMILES): CN(C)c1nc(Cl)nc2c1ncn2Cc1ccccc1
- IC50 (rhinovirus A1B [2]): 0.82 µM

Structure (SMILES): CC(C)S(=O)(=O)n1c(N)nc2ccc(/C(=N/O)c3ccccc3)cc21 [ENVIROXIME]
- IC50 (rhinovirus A1B [2]): 0.04 µM

Structure (SMILES): CC(=O)Nc1ccc(Cn2cnc3c(N(C)C)ncnc32)cc1
- IC50 (rhinovirus A1B [21]): Not Active

Structure (SMILES): CN(C)c1ncnc2c1ncn2Cc1ccc([N+](=O)[O-])cc1
- IC50 (rhinovirus A1B [21]): Not Active

Structure (SMILES): CN(C)c1ncnc2c1ncn2Cc1cccc(Br)c1
- IC50 (rhinovirus A1B [2]): 14.4 µM

Structure (SMILES): CN(C)c1ncnc2c1ncn2Cc1ccc(O)cc1
- IC50 (rhinovirus A1B [2]): 34 µM

Structure (SMILES): CN(C)c1nc(Cl)nc2c1ncn2Cc1ccc(Cl)c(Cl)c1
- IC50 (rhinovirus A1B [2]): 0.32 µM

Structure (SMILES): CN(C)c1ncnc2c1ncn2Cc1cccc(NC(=O)C(N)Cc2ccccc2)c1 (configuration not stated)
- IC50 (rhinovirus A1B [2]): 17 µM

Structure (SMILES): CN(C)c1ncnc2c1ncn2Cc1cccc(O)c1
- IC50 (rhinovirus A1B [21]): Not Active

Structure (SMILES): COc1ccc(Cn2cnc3c(N(C)C)nc(Cl)nc32)cc1
- IC50 (rhinovirus A1B [2]): 0.7 µM
